# Screens from PubChem.
# ARNT TACC3 PPI – ARNT/TACC3 interaction disruption; inhibition, % at 9.99 µM; AlphaScreen His-ARNT PAS-B/GST-TACC3 binding, luminescence; TACC3 fragment carries E629A point mutation; 0.66% of 390,000 active; Q9Y6A5; AID 623870;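 active = mean inhibition of replicates at least 50% and at least half of replicates each reaching 50%; inconclusive = half or more replicates reach 50% but mean below 50%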;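 note: 0% = complete ARNT plus TACC3 wells and 100% = ARNT alone without TACC3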
# T cruzi repl – T. cruzi replication inhibition; 1.4% of 300,000 active; T. cruzi beta-gal in NIH3T3, luminescence, 90 h; inhibition, % (no concentration beside the values);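 active = mean inhibition across valid replicates above about 55%, limit read from the data; inconclusive = mean below that limit but half or more replicates reach it; inactive = mean below it, under half of replicates reach it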;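 note: signal also drops with host cell toxicity which is not excluded here; 0% = plate median of DMSO wells and 100% = zero luminescence signal; higher percent means less beta-gal luminescence so fewer parasites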
#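 Assay system: NIH/3T3 host cells with β-galactosidase reporter T. cruzi; input: 5,000 host fibroblasts per well; compound: single 50 nL compound addition per well in DMSO; timing: ≥90 h infection period, 3 h prior cell attachment; measured by: GalScreen β-gal luminescence, detergent lysis, 60 min; evaluation: percent inhibition of parasite-derived β-gal signal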
# HIF act – HIF pathway transcriptional activation; 0.32% of 300,000 active; U2OS HRE-luciferase reporter, luminescence; normalized: DMSO 0%, desferrioxamine 100%; activation, % at 7.5 µM (by protocol);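 active = mean activation of at least 10% of the iron chelator positive control signal, with at least half of replicates also reaching 10%; inconclusive = mean and replicate majority disagree about reaching 10%; inactive = mean and most replicates under 10%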
# AI-2 QS mod – modulators of Vibrio harveyi AI-2 quorum sensing system; Vibrio harveyi JMH597 AI-2 luminescence/OD600 ratio, 9 h; hits give low values; strain lacks LuxN and CqsS sensors; 0 = neutral-control median; activity change, % at 7.5 µM; 0.4% of 300,000 active; AID 2094; in the data active = activity change below about -75%, passing the limit was not always enough; inconclusive = no clear call, values can overlap the other calls;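 note: luminescence divided by OD600 gain over 9 h not by final OD600 alone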
# Active calls of the source: *; u = inconclusive; x = not tested or not shown. Most compounds without a hit are left out; they make up all but 2% or so of the library.
SMILES,ARNT TACC3 PPI,T cruzi repl,HIF act,AI-2 QS mod
COc1ccc(S(=O)(=O)N(C)C[C@@H]2OCCCC[C@@H](C)Oc3ccc(NS(=O)(=O)c4ccc(F)cc4)cc3C(=O)N([C@@H](C)CO)C[C@H]2C)cc1,-8,x,x,x
CCCCC(=O)NC(c1cccs1)c1cc(Cl)c2cccnc2c1O (centres undefined),4,u,34*,u
COc1ccc(/C=C2\CN(Cc3ccccc3)C/C(=C\c3ccc(OC)cc3OC)C2=O)c(OC)c1,1,81*,-1,44
Cc1ccc(NC(=O)CCC(=O)c2ccccc2)cc1,1,x,x,x
Oc1ccc(Cl)cc1Cc1cc(Cl)ccc1O,4,-7,0,-112*
C/C(=N\Nc1cccc(Cl)c1)c1ccncc1,0,59*,1,-4
COCC#Cc1cnc2c(c1)C(=O)N([C@H](C)CO)C[C@@H](C)[C@H](CN(C)S(=O)(=O)c1cn(C)cn1)O2,-3,x,x,x
CC(=NNc1nc2ccccc2s1)c1ncccn1,63*,x,x,x
C[C@@H]1CN([C@H](C)CO)S(=O)(=O)c2ccc(-c3cccc(C#N)c3)cc2O[C@@H]1CN(C)CC1CC1,2,x,x,x
CCc1ccc(C2C(=O)c3ccccc3C2=O)cc1,2,6,16*,16
C/C(Cl)=C\Cn1c(O)c(N=NC(N)=S)c2ccccc21,-2,60*,0,10
CCCN(CCC)S(=O)(=O)c1ccc(C(=O)OCCN2C(=O)c3cccc4c(N5CCOCC5)ccc(c34)C2=O)cc1,-37,-8,0,8
O=C(O)c1cccc(Cn2c(Cl)c(/C=N/NC(=O)c3ccc(O)cc3)sc2=O)c1,41*,-7,0,12
CCC(=O)N[C@@H]1CC[C@H](CC(=O)NCc2ccc(OC)cc2)O[C@H]1CO,12,x,x,x
CN1CCC(N(C)C(=O)c2sc3cc(F)ccc3c2Cl)CC1,x,78*,0,13
C[C@H](CO)N1C[C@H](C)[C@H](CN(C)C)Oc2cc(C#CCN(C)C)ccc2S1(=O)=O,4,x,x,x
Cc1nnc(N/N=C/C(C)c2ccccc2)[nH]c1=O (centres undefined),63*,-9,0,15
CN(C)CCNc1nc2sc3c(c2c(=O)n1CCc1ccccc1)CCCCC3,11,58*,0,x
NC(N)=Nc1nc(-c2ccccc2)c2ccccc2n1,18,81*,0,30
CCCOc1cc(N(CC)CC)ccc1/C=C(/C#N)c1nc2ccc(C)cc2[nH]1,4,64*,2,37
Cc1cc(NC2=CC(=O)C(=O)c3ccccc32)no1,37*,x,x,x
O=C(C[C@@H]1C=C[C@@H](NC(=O)C2CC2)[C@@H](CO)O1)NCc1ccncc1,-4,x,x,x
COc1ccccc1NC(=O)CSc1ccc2nnc(-c3cccnc3)n2n1,71*,-14,0,52
COCCn1c(-c2ccccc2)cnc1N,51*,6,2,10
Cc1ccccc1NC(=O)CCC(=O)N/N=C/c1cc([N+](=O)[O-])ccc1O,22,-28,1,-109*
SMILES,ARNT TACC3 PPI,T cruzi repl,HIF act,AI-2 QS mod
CCOc1ccc(-n2c(-c3ccc(OC)cc3)c[n+]3c2CCCCC3)cc1,-2,53,0,11
COc1ccc(N2C(=O)[C@@H]3[C@H](C2=O)[C@H]2c4ccccc4C=CN2[C@@H]3C(=O)Nc2ccccc2)cc1,-4,x,x,x
COc1ccccc1NC(=O)CSc1n[nH]c(-c2ccco2)n1,-2,x,x,x
O=C(N=C1N=C2C=CC(Br)=CN2Cc2ccccc21)c1ccc([N+](=O)[O-])cc1[N+](=O)[O-],-19,57*,1,10
O=C([C@H]1[C@H](CO)[C@H]2Cn3c(ccc(-c4ccccc4F)c3=O)[C@@H]1N2C(=O)C1CCC1)N1CCCCC1,-2,x,x,x
O=C(C[C@H]1C[C@H]2c3cc(NS(=O)(=O)c4ccc(F)cc4)ccc3O[C@H]2[C@@H](CO)O1)NCc1ccccn1,-11,x,x,x
CCN(CC)c1ccc(NC(=O)COc2ccc(N(C)S(=O)(=O)c3cccs3)cc2)cc1,-4,61*,-1,13
COc1ccccc1OCCNC(=O)c1ccc(S(=O)(=O)N(C)C)cc1,-5,-5,0,-6
CC1(c2ccc(OC(F)F)cc2)NC(=O)N(CC(=O)Nc2ccc(S(N)(=O)=O)cc2)C1=O (centres undefined),-3,2,-20,-14
CCOc1ccc(-n2c(-c3ccccc3)c[n+]3c2CCC3)cc1,-2,62*,0,6
Oc1ccc(CCNc2c3ccccc3nc3ccccc23)cc1O,24,10,18*,14
Cc1ccc(-c2nc3ccccc3nc2NN)cc1,31,0,18*,25
O=c1oc(-c2ccccc2Cl)nc2ccsc12,x,-7,0,-83*
COc1ccc(OC)c(C2=Nn3c(nnc3-c3cc(C)[nH]n3)SC2)c1,3,-5,58*,32
O=C(O)C1=C[C@@H](C2CCCC2)C[C@@H](OCCCCO)O1,61*,x,x,x
O=C(CN1C(=O)COc2ccc(Cl)cc21)Nc1ccc2c(c1)OCCO2,6,-8,82*,5
CC1=NN(C(N)=S)C(=O)C1N=Nc1c(C)n(C)n(-c2ccccc2)c1=O (centres undefined),47*,-6,0,29
C[C@@H]1CN([C@@H](C)CO)C(=O)Cc2cc(NC(=O)CCC(F)(F)F)ccc2O[C@H]1CN(C)Cc1ccncc1,21,x,x,x
Cc1cc(C(=O)Nc2nnc(-c3ccccc3)s2)no1,-4,-15,0,4
COc1ccc(-n2cc(-c3ccc(C)cc3)[n+]3c2SCC3)cc1,5,59*,0,10
C[C@@H]1CN([C@H](C)CO)C(=O)c2cccc(NS(=O)(=O)c3cn(C)cn3)c2O[C@@H]1CN(C)S(C)(=O)=O,2,x,x,x
C[C@@H]1CN([C@H](C)CO)C(=O)c2cc(NS(=O)(=O)c3cn(C)cn3)ccc2O[C@@H](C)CCCCO[C@@H]1CN(C)Cc1ccc(C(F)(F)F)cc1,4,x,x,x
COc1ccccc1N(CC(O)Cn1c2ccccc2c2ccccc21)S(=O)(=O)c1ccccc1 (centres undefined),0,63*,0,19
Oc1c(Br)cc(Br)cc1/C=N/NC(=S)N[C@H]1CC2C=CC1C2 (some centres undefined),12,-19,0,3
CN(c1ccc(OCC(=O)OCC(=O)Nc2ccccc2)cc1)S(=O)(=O)c1cccs1,-7,-10,-31,30
Cc1noc(C)c1NC(=O)N(C)C[C@H]1OCCCC[C@H](C)Oc2ccc(N(C)C)cc2C(=O)N([C@@H](C)CO)C[C@@H]1C,19,x,x,x
C[C@H](CO)N1C[C@H](C)[C@H](CN(C)C(=O)Nc2ccccc2)Oc2ccc(NC(=O)Nc3ccc(C(F)(F)F)cc3)cc2C1=O,14,x,x,x
CN(C)CC(=O)Nc1ccc2c(c1)[C@H]1C[C@H](CC(=O)NCCc3ccccc3)O[C@H](CO)[C@H]1O2,-8,x,x,x
